Shown are actives, neighbours in structure and some others; about 3.4% of the full set was active somewhere.
IMP-1 inh-1 – IMP-1 metallo-beta-lactamase inhibitors, primary screen, biochemical, epi-absorbance readout, Pseudomonas aeruginosa enzyme; inhibition, % at 5.6 µM; 290,000 tested, 0.45% active; metallo-beta-lactamase IMP-1 (Pseudomonas aeruginosa); purified IMP-1, nitrocefin hydrolysis, epi-absorbance fluorescence; AID 1556, 2009;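 active = inhibition above the mean plus 3 SD of all compounds in the same screening run, cut at about 4.5% in these data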;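 also: 0% = IMP-1 with DMSO and 100% = DMSO wells lacking enzyme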
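System: Purified IMP-1 | Read-out basis: Percent enzyme inhibition | Controls: IMP-1 with DMSO as 0%, enzyme-free DMSO as 100% | Replicates: One well per compound | Doses: 5.6 µM nominal single concentration | Detection: Epi-absorbance fluorescence, 480 nm excitation, 530 nm emission | Incubation: 25 °C, 15 min preincubation, 25 min reaction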
VIM-2 inhibitor – VIM-2 metallo-beta-lactamase inhibitors, primary screen, biochemical, epi-absorbance readout, Pseudomonas aeruginosa enzyme. AID 1527, 2009. purified VIM-2, nitrocefin hydrolysis, epi-absorbance fluorescence. inhibition, % at 5.6 µM. 290,000 tested, 0.89% active;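 active = inhibition above the mean of all tested compounds plus 3 SD, cutoff set per screening run, cut at about 7.5% in these data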;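 also: red hydrolysis product quenches plate fluorescence so inhibitors raise well fluorescence; 0% = enzyme with DMSO and 100% = DMSO without enzyme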
MEKK3 PB1 HTS – modulators of MEKK3-MEK5 PB1 binding, primary screen, biochemical, wildtype MEKK3, multiplex bead flow cytometry, Alexa488-MEK5; 290,000 tested, 1.4% active; AID 1529, 2009; binding response (% of control), % at 10 µM; Mitogen-activated protein kinase kinase kinase 3 (Homo sapiens), Q99759; bead-based flow cytometry, Alexa488-MEK5 binding to MEKK3; actives lie on both sides; 0 = blocked by unlabeled MEK5, 100 = vehicle;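 active = binding response more than 3 SD above or below the average of its plate-row segment, actives on both sides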;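 also: Alexa488 bead fluorescence after subtracting the streptavidin-only scavenger bead signal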
MEKK2wt PB1 HTS – modulators of MEK5 binding to wildtype MEKK2, primary screen, biochemical, multiplex bead flow cytometry, Alexa488-MEK5; Alexa488-MEK5 binding to MEKK2 WT; actives lie on both sides; binding response (% of control), % at 10 µM; 290,000 tested, 1.1% active; AID 1531, 2009; in the data active = binding response below about 67% or above about 130%
MEKK2mut PB1 HTS – MEK5 binding signal on mutant MEKK2 PB1, primary screen, biochemical, multiplex bead flow cytometry, Alexa488-MEK5. Alexa488-MEK5 binding to MEKK2 mutant. 290,000 tested, 0.35% active. percent response, % at 10 µM; in the data active = percent response above about 24%, passing the limit was not always enough
IMP-1 inh-2 – IMP-1 metallo-beta-lactamase inhibitors, confirmation, selectivity assay for selective VIM-2 inhibitor project, biochemical, epi-absorbance readout, triplicate. inhibition, % at 5.6 µM. purified IMP-1, nitrocefin hydrolysis, epi-absorbance fluorescence. AID 1856, 2009. 1,300 tested, under 10 active. shares compounds with VIM-2 inhibitor; call rule not given here;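 also: 0% = enzyme with vehicle and 100% = vehicle without enzyme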
VIM-2 FRET inh – VIM-2 inhibitors in FRET format, confirmation, artefact control for selective VIM-2 inhibitor project, biochemical, epi-absorbance artifact exclusion. shares compounds with VIM-2 inhibitor. purified VIM-2, CCF2 FRET substrate hydrolysis. inhibition, % at 5.6 µM. 1,300 tested, 23% active. AID 1857, 2009;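 active = inhibition above the mean of all tested compounds plus 3 SD, cut at about 19% in these data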;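 also: 0% = VIM-2 plus DMSO and 100% = no enzyme wells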
TEM-1 inh – TEM-1 serine beta-lactamase inhibitors, counter-screen for VIM-2 inhibitor project, biochemical, epi-absorbance, HTS. shares compounds with VIM-2 inhibitor. Purified TEM-1, nitrocefin hydrolysis, epi-absorbance fluorescence. inhibition, % at 5.6 µM. 1,300 tested, 3% active. AID 1866, 2009;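 active = inhibition above that campaign's mean inhibition plus 3 SD, cut at about 0.46% in these data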;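 also: 0% = TEM-1 with DMSO and 100% = TEM-1 with 100 µM potassium clavulanate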
Target sequence (P62593 whole entry, looked up): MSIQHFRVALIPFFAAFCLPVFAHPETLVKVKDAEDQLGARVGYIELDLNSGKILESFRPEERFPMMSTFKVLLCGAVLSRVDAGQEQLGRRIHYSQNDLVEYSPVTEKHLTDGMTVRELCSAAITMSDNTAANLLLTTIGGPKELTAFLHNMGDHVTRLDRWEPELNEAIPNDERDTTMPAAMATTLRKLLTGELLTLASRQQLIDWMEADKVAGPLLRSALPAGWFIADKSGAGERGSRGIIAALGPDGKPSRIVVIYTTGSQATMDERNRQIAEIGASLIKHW
VIM-2 inh conf – VIM-2 metallo-beta-lactamase inhibitors, confirmation, biochemical, epi-absorbance, hits shared with IMP-1 screen; AID 2187, 2009; purified VIM-2, nitrocefin hydrolysis; shares compounds with VIM-2 inhibitor; 1,300 tested, 96% active; inhibition, % at 5.6 µM;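 active = inhibition of the VIM-2 beta-lactamase enzyme above about 11% from the earlier first-round screen, limit read from the data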;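 also: 0% = VIM-2 with DMSO and 100% = buffer wells without enzyme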
* hit, by the source's call; nt = not tested or not shown; [ ] = remark or other dose.

SMILES	IMP-1 inh-1	VIM-2 inhibitor	MEKK3 PB1 HTS	MEKK2wt PB1 HTS	MEKK2mut PB1 HTS	IMP-1 inh-2	VIM-2 FRET inh	TEM-1 inh	VIM-2 inh conf
CCNc1nc(NCC)nc(N/N=C/c2ccc([N+](=O)[O-])o2)n1	-6.8	-3.3	92.0	102.0	-7.0	nt	nt	nt	nt
CCC(CO)Nc1ccc(-c2n[nH]c(=O)c3ccccc23)cc1[N+](=O)[O-] (stereo not drawn)	-1.9	22.4*	103.0	102.0	2.0	-4.0	-4.3	-7.8	32.1*
S=c1[nH]nc(Cc2ccccc2)n1Cc1ccco1	-0.6	0.7	99.0	101.0	1.0	nt	nt	nt	nt
Cc1cc(NC(=O)c2sc(Nc3ccc(F)c(Cl)c3)nc2N)no1	-2.4	3.0	105.0	101.0	-2.0	nt	nt	nt	nt
CN(C)c1ccc(/C=N/N(CCC(=O)NC(C)(C)C)C2=NS(=O)(=O)c3ccccc32)cc1	-3.2	19.7*	103.0	97.0	-2.0	-3.8	-0.9	-7.2	3.6
CCOC(=O)c1sc2nc(C)nc(NCc3cccnc3)c2c1C	-3.4	23.9*	86.0	90.0	-5.0	-2.6	-3.9	-6.4	50.3*
CC(=O)NCCn1c(SCC(=O)NCCC(C)C)nc2ccccc2c1=O	-1.1	-1.3	106.0	100.0	5.0	nt	nt	nt	nt
COc1ccc(-n2c(=S)[nH]c3ccccc3c2=S)cc1	-2.3	14.2*	99.0	101.0	3.0	-2.7	26.9*	-5.5	18.5*
COC1CCCN(Cc2c(C(=O)N3CCN(C4CCCCC4)CC3)nc3ccccn23)C1 (stereo not drawn)	-1.7	-2.7	105.0	105.0	9.0	nt	nt	nt	nt
Cc1nc(N2CCCC2)c2ccsc2n1	3.3	13.8*	105.0	105.0	1.0	-2.2	1.2	-0.3	14.8*
CN1CCN(C(=O)CNc2ccc(C(F)(F)F)cc2[N+](=O)[O-])CC1	0.2	23.9*	102.0	101.0	-3.0	-2.6	-2.1	-5.6	38.4*
CSc1nnc(-c2cc3c(-c4ccccc4)nn(C)c3s2)n1C	-1.8	18.9*	108.0	109.0	10.0	-2.8	0.3	-5.3	26.4*
COc1cccc2oc3ccc(C#CC4(N)CCCCC4)cc3c(=O)c12	-1.3	14.7*	105.0	124.0	4.0	-3.2	-1.6	-5.8	19.8*
Fc1cccc(/C=N/Nc2nncc3ccccc23)c1	-2.1	-3.8	99.0	100.0	4.0	nt	nt	nt	nt
COc1ccc(-c2nn3c(-c4ccco4)nnc3s2)cc1OC	0.0	53.8*	104.0	108.0	6.0	-3.7	-8.9	-11.8	56.1*
COCCNC(=O)c1cc2c(=O)n(C)c3ccccc3c2n1C	-4.3	14.0*	101.0	101.0	2.0	-3.0	2.1	-6.9	22.2*
OCCNc1ncnc2c1sc1nc(N3CCOCC3)c3c(c12)CCC3	-2.6	-2.6	99.0	106.0	-1.0	nt	nt	nt	nt
CC1=CCC(C(=O)O)(C(=O)N/N=C/c2cccs2)C(c2ccc([N+](=O)[O-])cc2)C1 (stereo not drawn)	-4.2	31.0*	97.0	102.0	-3.0	-4.0	8.5	-5.5	6.8
CCOc1cccc(-c2nnc3sc(-c4cc(OC)c(OC)c(OC)c4)nn23)c1	-4.2	-1.5	97.0	93.0	-4.0	nt	nt	nt	nt
O=C1c2cccc3cccc(c23)C(=O)N1CC1CCN(CC(O)COCc2ccc3c(c2)OCO3)CC1 (stereo not drawn)	-0.7	15.9*	105.0	128.0	0.0	-3.2	-5.3	-6.1	24.3*
CCOC(=O)c1c(NC(=O)c2ccc(S(=O)(=O)N3CCOCC3)cc2)sc2c1CCN(C(C)C)C2	-1.7	2.6	96.0	104.0	-3.0	nt	nt	nt	nt
CCCc1nnc(NC(=O)CCC(=O)N2CCN(Cc3cc(F)ccc3OC)CC2)s1	-1.9	-1.5	102.0	100.0	0.0	nt	nt	nt	nt
Cc1ccc(CNc2c(C=O)c(=O)[nH]c3ccccc23)cc1	-2.8	14.0*	107.0	109.0	15.0	-3.0	31.4*	-5.0	21.4*
Cc1cccn2c(=O)c3cc(C(=O)NCc4cccnc4)c(=N)n(C(C)C)c3nc12	-1.1	20.5*	99.0	99.0	-3.0	-3.3	-85.7	-6.0	31.0*
CC(C)CCn1c(=O)c2sccc2n2c(CCCC(=O)N3CCC(N4CCCCC4)CC3)nnc12	-2.8	12.9*	106.0	108.0	6.0	-2.5	2.3	-1.8	16.9*
SMILES	IMP-1 inh-1	VIM-2 inhibitor	MEKK3 PB1 HTS	MEKK2wt PB1 HTS	MEKK2mut PB1 HTS	IMP-1 inh-2	VIM-2 FRET inh	TEM-1 inh	VIM-2 inh conf
CC1=C(C#N)C(c2cccnc2)C2=C(CC(C)(C)CC2=O)N1 (stereo not drawn)	-2.6	-2.8	nt	nt	nt	nt	nt	nt	nt
Cc1ccc(NC(=O)CCSc2nnc(C)s2)cc1	-6.0	-2.5	82.0	97.0	-7.0	nt	nt	nt	nt
O=C(c1ccc(S(=O)(=O)N2CCCC2)cc1)N1CCC(CN2C(=O)c3cccc4cccc(c34)C2=O)CC1	-3.5	-0.4	107.0	100.0	11.0	nt	nt	nt	nt
C=CCN1C(=O)C(Cc2ccc(Br)cc2)S/C1=N\N=C\c1ccco1 (stereo not drawn)	-2.6	-2.5	98.0	95.0	-1.0	nt	nt	nt	nt
CN(CCC#N)C(=O)c1cc2c(Cl)nc3ccccc3c2s1	-2.2	20.2*	102.0	102.0	5.0	-3.7	7.2	-6.2	25.3*
CCc1nc(OCCN(CC)CC)c2oc3ccccc3c2n1	-4.5	4.6	94.0	95.0	-1.0	nt	nt	nt	nt
CCc1ccc2c(CN(C)Cc3ccccc3OC)cc(=O)oc2c1	1.0	-1.6	104.0	120.0	18.0	nt	nt	nt	nt
CCc1ccc2nc3nc(C)cc(C)c3c(N)c2c1	-1.6	22.9*	105.0	109.0	5.0	-1.2	-8.4	-2.9	41.3*
CC1(C)NC(=O)N(CC(O)Cn2c3ccccc3c3ccccc32)C1=O (stereo not drawn)	-2.1	-6.7	94.0	93.0	-7.0	nt	nt	nt	nt
